SMILES strings stand for the structures. Calls of active or inactive are those of the source.

Data set [1] addresses Histamine H2 receptor (Homo sapiens) (UniProt P25021). The data set can be described thus: Inhibition of histamine H2 receptor (unknown origin) at 10 uM. The method, boiled down: (§1)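 Screened at 10 µM in a commercial panel of over 70 receptors. Significance threshold set at ≥50% inhibition.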
A short description of data set [2]: Drug uptake in gerbil brain at 30 mg/kg, ip after 36 mins. Format: ADME, organism-based. Also noted: dose 30 mg/kg, route intraperitoneal. Particulars: gerbillinae, read-out: Drug uptake. The method, boiled down: (§2)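 Gerbils given IP doses as a solution in 100% PEG-400. Brain and serum sampled 36 min post-injection, covering the time from dosing to the end of the behavioral test. Values are means (n = 3) with SD.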

Data set [3] is described as follows: Ratio of drug level in brain to serum in gerbil at 10 mg/kg, ip after 36 mins. Format: ADME, organism-based. Also noted: dose 10 mg/kg, route intraperitoneal. Particulars: gerbillinae. The method, boiled down: (§3)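 Gerbils given single IP dose in 100% PEG-400 (0.1–30 mg/kg); brain and serum sampled 36 min post-dose, matching the interval from dosing to end of forced swim test. Drug concentrations (nM) measured in each matrix and brain-to-serum ratio calculated; mean of n = 3 with SD.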

In a further data set the test system is Gerbillinae. The data set can be described thus: Toxicity in gerbil assessed as behavioral change measuring spontaneous locomotor activity at 0.1 to 1 mg/kg, ip after 30 mins relative to vehicle-treated control. The class given is organism-based. Further details: dose 0.1-1 mg/kg, route intraperitoneal. Particulars: in vivo, 0.5 h.
Data set [4] can be described thus: Drug uptake in gerbil brain at 10 mg/kg, ip after 36 mins. Format: ADME, organism-based. Also noted: dose 10 mg/kg, route intraperitoneal. As to conditions: gerbillinae, read-out: Drug uptake. The method, boiled down: as §2
Data set [5] in a line: Ratio of drug level in brain to serum in gerbil at 0.1 mg/kg, ip after 36 mins. The class given is ADME, organism-based. Further details: dose 0.1 mg/kg, route intraperitoneal. As to conditions: gerbillinae. In a few lines: as §3
Data set [6] is described as follows: Drug uptake in gerbil serum at 0.1 mg/kg, ip after 36 mins. Format: ADME, organism-based. Also noted: dose 0.1 mg/kg, route intraperitoneal. As to conditions: gerbillinae, read-out: Drug uptake. In a few lines:
as §2

The species entered for the next data set is Homo sapiens. The data set can be described thus: Inhibition of Ca2+ channel (unknown origin) at 10 uM. The method, boiled down: as §1
For data set [7], the target named is T1, 5-hydroxytryptamine receptor 2C (Homo sapiens, UniProt P28335).
T1 sequence (P28335 whole entry): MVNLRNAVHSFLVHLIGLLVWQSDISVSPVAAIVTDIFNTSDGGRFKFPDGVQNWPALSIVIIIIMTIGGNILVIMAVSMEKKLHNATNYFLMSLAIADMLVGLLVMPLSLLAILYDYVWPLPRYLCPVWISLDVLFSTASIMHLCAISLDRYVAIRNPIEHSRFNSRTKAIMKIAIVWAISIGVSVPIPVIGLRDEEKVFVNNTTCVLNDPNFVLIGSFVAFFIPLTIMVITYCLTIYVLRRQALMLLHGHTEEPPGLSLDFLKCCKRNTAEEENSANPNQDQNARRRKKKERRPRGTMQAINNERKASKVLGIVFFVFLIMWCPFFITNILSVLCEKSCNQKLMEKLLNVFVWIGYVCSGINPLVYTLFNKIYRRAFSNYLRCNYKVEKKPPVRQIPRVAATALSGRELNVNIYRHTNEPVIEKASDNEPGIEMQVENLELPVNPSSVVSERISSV
The data set can be described thus: Inhibition of 5HT2C receptor (unknown origin).

The nature of data set [8]: Drug uptake in gerbil serum at 1 mg/kg, ip after 36 mins. Format: ADME, organism-based. Also noted: dose 1 mg/kg, route intraperitoneal. As to conditions: gerbillinae, read-out: Drug uptake. In a few lines: as §2
The nature of data set [9]: Drug uptake in gerbil serum at 10 mg/kg, ip after 36 mins. The class given is ADME, organism-based. Further details: dose 10 mg/kg, route intraperitoneal. As to conditions: gerbillinae, read-out: Drug uptake. In a few lines:
as §2

Chain of Histamine H2 receptor (Homo sapiens) (P25021 whole entry): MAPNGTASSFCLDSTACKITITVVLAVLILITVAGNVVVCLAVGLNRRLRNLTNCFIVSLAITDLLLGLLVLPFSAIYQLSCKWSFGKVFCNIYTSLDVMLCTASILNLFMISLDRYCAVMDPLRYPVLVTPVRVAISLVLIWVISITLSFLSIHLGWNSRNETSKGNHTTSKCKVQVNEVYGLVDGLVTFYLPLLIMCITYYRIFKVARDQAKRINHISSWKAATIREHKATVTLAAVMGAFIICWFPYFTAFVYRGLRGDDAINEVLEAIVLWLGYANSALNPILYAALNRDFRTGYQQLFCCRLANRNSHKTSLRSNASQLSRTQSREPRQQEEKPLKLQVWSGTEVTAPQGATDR

For the compound `FC(F)(F)c1cc(COCC2(c3ccccc3)CCNCC2)cc(C(F)(F)F)c1`, the inhibition entry (in data set [1]; in the data set listed under Homo sapiens) was “Active” in each case. The concentration at 0.6 h stood at 7.3 µM in [2]; 4.3 µM in data set [4]; 0.0036 µM in [6]; 0.035 µM in data set [8]; 0.73 µM in data set [9]. Moreover, the Kp (as a rule, the ratio of the level in a tissue or fluid to that in plasma or blood) at 0.6 h in data set [3] came to 5.2; in data set [5] it was 2.3. Further, the Activity result in the data set on Gerbillinae was “Non-toxic”. In addition, the IC50 (commonly the concentration at which inhibition is half-maximal) in data set [7] is more than 1 µM.
